In ChEMBL document CHEMBL4725466, “Discovery and SAR of Novel Disubstituted Quinazolines as Dual PI3Kalpha/mTOR Inhibitors Targeting Breast Cancer” (ACS Med Chem Lett, 2020):
≈ marks a conversion by molar mass, not a printed value. Calls of active or inactive are those of the source. No cut-off for these calls is given here.

Columns and labels:
[1] = target: T1, PI3-kinase p110-alpha/p85-alpha (Homo sapiens) (UniProt P27986+P42336); assay: Inhibition of human PI3K p110alpha/p85alpha at 10 uM using PIP2 as substrate incubated for 10 mins followed by ATP addition and measured after 30 mins in presence of 10 uM ATP by HTRF assay; assay type: protein-complex assay
[2] = target: T2, Serine/threonine-protein kinase mTOR (Homo sapiens, UniProt P42345); assay: Inhibition of human mTOR at 10 uM using 4EBP1 as substrate after 120 mins by [gamma-33P]-ATP assay
Outline: (§1)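 Single-point kinase screen by HotSpot radioisotope filter binding assay; compound at 10 μM with 10 μM ATP, reported as percent inhibition of PI3Kα and mTOR.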

[3] = target: PI3-kinase p110-alpha/p85-alpha (Homo sapiens, UniProt P42336); assay: Inhibition of human PI3K p110alpha/p85alpha using PIP2 as substrate incubated for 10 mins followed by ATP addition and measured after 30 mins in presence of 10 uM ATP by HTRF assay; assay type: protein-complex assay
PI3-kinase p110-alpha/p85-alpha, sequence (P27986 whole entry): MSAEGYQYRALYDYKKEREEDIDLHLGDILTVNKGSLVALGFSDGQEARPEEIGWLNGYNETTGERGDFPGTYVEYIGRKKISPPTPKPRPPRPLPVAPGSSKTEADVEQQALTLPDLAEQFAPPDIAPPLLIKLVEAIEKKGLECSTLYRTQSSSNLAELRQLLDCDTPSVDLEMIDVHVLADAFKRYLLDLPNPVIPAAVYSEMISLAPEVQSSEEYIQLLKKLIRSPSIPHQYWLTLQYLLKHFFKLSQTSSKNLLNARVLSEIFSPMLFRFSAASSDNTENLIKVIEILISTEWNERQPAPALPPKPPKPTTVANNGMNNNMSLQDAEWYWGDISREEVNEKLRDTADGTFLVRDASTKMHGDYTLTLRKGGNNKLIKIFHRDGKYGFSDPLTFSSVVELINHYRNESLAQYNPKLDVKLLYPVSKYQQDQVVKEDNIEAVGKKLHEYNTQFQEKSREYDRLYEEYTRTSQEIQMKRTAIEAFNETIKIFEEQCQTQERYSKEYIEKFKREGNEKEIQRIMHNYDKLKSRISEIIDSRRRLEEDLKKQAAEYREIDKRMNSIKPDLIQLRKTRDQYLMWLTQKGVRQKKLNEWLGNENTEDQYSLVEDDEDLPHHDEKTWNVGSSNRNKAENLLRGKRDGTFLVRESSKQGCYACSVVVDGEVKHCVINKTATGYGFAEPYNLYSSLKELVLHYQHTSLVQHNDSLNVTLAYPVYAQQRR
PI3-kinase p110-alpha/p85-alpha, sequence (P42336 whole entry): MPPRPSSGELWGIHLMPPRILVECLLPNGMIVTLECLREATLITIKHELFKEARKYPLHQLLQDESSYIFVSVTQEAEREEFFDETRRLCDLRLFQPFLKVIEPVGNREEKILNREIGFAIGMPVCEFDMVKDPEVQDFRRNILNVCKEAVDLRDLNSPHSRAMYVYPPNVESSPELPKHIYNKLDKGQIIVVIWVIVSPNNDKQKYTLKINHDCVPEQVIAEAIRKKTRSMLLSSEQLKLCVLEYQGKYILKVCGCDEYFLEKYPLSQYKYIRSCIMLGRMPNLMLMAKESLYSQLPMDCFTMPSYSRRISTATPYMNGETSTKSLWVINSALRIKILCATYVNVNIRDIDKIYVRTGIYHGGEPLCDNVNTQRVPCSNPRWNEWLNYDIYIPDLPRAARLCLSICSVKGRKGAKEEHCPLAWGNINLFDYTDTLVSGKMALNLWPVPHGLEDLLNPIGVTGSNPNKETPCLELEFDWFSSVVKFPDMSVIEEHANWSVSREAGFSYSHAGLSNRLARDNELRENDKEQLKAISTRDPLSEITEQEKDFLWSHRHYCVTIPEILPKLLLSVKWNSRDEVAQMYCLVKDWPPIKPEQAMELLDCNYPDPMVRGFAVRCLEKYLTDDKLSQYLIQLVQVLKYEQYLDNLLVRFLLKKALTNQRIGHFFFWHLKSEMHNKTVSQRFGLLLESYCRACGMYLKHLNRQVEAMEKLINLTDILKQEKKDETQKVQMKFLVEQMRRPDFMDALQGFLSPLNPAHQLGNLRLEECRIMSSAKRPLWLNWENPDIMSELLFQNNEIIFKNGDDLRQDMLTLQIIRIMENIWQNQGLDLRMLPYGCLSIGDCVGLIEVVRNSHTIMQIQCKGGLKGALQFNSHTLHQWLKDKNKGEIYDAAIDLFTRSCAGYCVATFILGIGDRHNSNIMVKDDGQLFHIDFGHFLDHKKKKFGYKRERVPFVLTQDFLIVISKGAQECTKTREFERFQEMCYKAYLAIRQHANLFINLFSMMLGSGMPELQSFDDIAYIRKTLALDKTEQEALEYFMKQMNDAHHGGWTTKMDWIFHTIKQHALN

[4] = Kinetic aqueous solubility of compound in 2% DMSO/Phosphate buffer saline incubated for 90 mins under shaking condition by; assay type: physicochemical; details: 2% DMSO/phosphate buffered saline, read-out: Kinetic_solubility
Outline: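 Maximum kinetic aqueous solubility measured in 2% DMSO/phosphate-buffered saline, pH 7.4.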

[5] = Half life in CD1 mouse liver microsomes at 1 uM incubated for 60 mins under shaking condition by LC-MS/MS analysis; assay type: ADME, Microsome
Outline: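 Metabolic stability in mouse liver microsomes with test compound at 1 μM; result expressed as t1/2 (min).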

[6] = Cytotoxicity against human primary fibroblasts assessed as cell viability at 10 uM after 48 hrs by celltiter-glo 2D luminescent assay relative to control; assay type: cell-based, Fibroblast; details: read-out: Activity
Outline: (§2)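 2D CellTiter-Glo luminescent viability screen, single 10 μM compound concentration, in MDA-MB-468, MDA-MB-231 and MCF7 breast cancer cells and in normal human dermal fibroblasts; output reported as percent of viable cells.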

MDA-MB-231 = assay: Antiproliferative activity against human MDA-MB-231 cells assessed as cell viability at 10 uM after 48 hrs by celltiter-glo 2D luminescent assay relative to control; assay type: functional; details: read-out: Activity; outline: as §2
MDA-MB-468 = assay: Antiproliferative activity against human MDA-MB-468 cells assessed as cell viability at 10 uM after 48 hrs by celltiter-glo 2D luminescent assay relative to control; assay type: functional; details: read-out: Activity; outline: as §2
MCF7 [7] = assay: Antiproliferative activity against human MCF7 cells assessed as cell viability at 10 uM after 48 hrs by celltiter-glo 2D luminescent assay relative to control; assay type: functional; details: read-out: Activity; outline: as §2
MCF7 [8] = assay: Antiproliferative activity against human MCF7 cells assessed as reduction in cell viability after 48 hrs by celltiter-glo 3D luminescent assay; assay type: functional, cell-based; details: MCF7, 48 h
Outline: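 MCF7 cells grown in 3D culture, viability read by CellTiter-Glo 3D luminescence; dose–response curves run up to 15 μM to derive IC50.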

[9] = target: T1, PI3-kinase p110-alpha/p85-alpha (Homo sapiens); assay: Inhibition of human PI3K p110alpha/p85alpha at 10 uM using PIP2 as substrate incubated for 10 mins followed by ATP addition and measured after 30 mins in presence of 10 uM ATP by HTRF assay relative to control; assay type: protein-complex assay
[10] = target: T2, Serine/threonine-protein kinase mTOR; assay: Inhibition of human mTOR at 10 uM using 4EBP1 as substrate after 120 mins by [gamma-33P]-ATP assay relative to control; outline: as §1

Compound | inhibition [1] | inhibition [2] | IC50 [3] [nM] | solubility kinetic at 1.5 h [4] [µM] | half-life at 1 µM [5] [min] | viability at 48 h, 10 µM [6] [%] | viability at 10 µM (MDA-MB-231) [%] | viability at 10 µM (MDA-MB-468) [%] | viability at 10 µM (MCF7 [7]) [%] | IC50 (MCF7 [8]) [nM] | inhibition [9] [%] | inhibition [10] [%]
CC(=O)c1ccc(NC(=O)Nc2ccc(-c3nc(N4CCOCC4)c4ccccc4n3)cc2)cc1 | Active | Active | 16.6 | 2 (≈ 0.935 µg/mL) | > 60 | 20 | 74 | 42 | 22 |  |  | 
O=C(Nc1ccccc1)Nc1ccc(-c2nc(N3CCOCC3)c3ccccc3n2)cc1 | Active | Active | 12 | 8.1 (≈ 3.45 µg/mL) | > 60 | 99 | 140 | 80 | 35 | 1200 |  | 
CCOC(=O)c1ccc(Nc2nc(N3CCOCC3)c3ccccc3n2)cc1 | Active | Active |  |  |  |  |  |  |  |  |  | 
CC(=O)c1ccc(Nc2nc(N3CCOCC3)c3ccccc3n2)cc1 | Active | Active |  |  |  |  |  |  |  |  |  | 
N=C(N)NS(=O)(=O)c1ccc(NC(=O)Nc2ccc(-c3nc(N4CCOCC4)c4ccccc4n3)cc2)cc1 | Active | Active | 18.5 | 6.1 (≈ 3.33 µg/mL) | > 60 | 92 | 152 | 51 | 30 | 300 |  | 
O=C(Nc1ccc(-c2nc(N3CCOCC3)c3ccccc3n2)cc1)Nc1ccc(S(=O)(=O)Nc2ccccn2)cc1 | Active | Active |  | < 2 | 37.8 |  |  |  |  |  | 84 | 
O=C(O)c1cccc(-c2nc(N3CCOCC3)c3ccccc3n2)c1 | Active | Active |  |  |  |  |  |  |  |  |  | 
CS(=O)(=O)Nc1ccc(NC(=O)Nc2ccc(-c3nc(N4CCOCC4)c4ccccc4n3)cc2)cc1 | Active | Active | 6.2 | 6.9 (≈ 3.58 µg/mL) | 60 | 38 | 137 | 66 | 8 |  |  | 
NS(=O)(=O)c1ccc(Nc2nc(N3CCOCC3)c3ccccc3n2)cc1 | Active | Active |  |  |  |  |  |  |  |  |  | 
O=C(Nc1ccc(-c2nc(N3CCOCC3)c3ccccc3n2)cc1)Nc1ccc(S(=O)(=O)Nc2ncccn2)cc1 | Active | Active |  | 13.6 (≈ 7.92 µg/mL) | > 60 |  |  |  |  |  | 83 | 
O=S(=O)(Nc1ncccn1)c1ccc(Nc2nc(N3CCOCC3)c3ccccc3n2)cc1 | Active | Active |  |  |  |  |  |  |  |  |  | 
CCOC(=O)c1ccc(NC(=O)Nc2ccc(-c3nc(N4CCOCC4)c4ccccc4n3)cc2)cc1 | Active | Active |  | < 2 | 30.5 |  |  |  |  |  | 73 | 81
O=C(Nc1ccc(-c2nc(N3CCOCC3)c3ccccc3n2)cc1)Nc1ccc(S(=O)(=O)Nc2nccs2)cc1 | Active | Active | 26.1 | 3.1 (≈ 1.82 µg/mL) | > 60 | 95 | 140 | 59 | 40 | 1800 |  | 
CCC(=O)c1ccc(NC(=O)Nc2ccc(-c3nc(N4CCOCC4)c4ccccc4n3)cc2)cc1 | Active | Active |  | 4 (≈ 1.93 µg/mL) | > 60 |  |  |  |  |  | 77 | 73
N=C(N)NS(=O)(=O)c1ccc(Nc2nc(N3CCOCC3)c3ccccc3n2)cc1 | Active | Active | 5900 | 22.7 (≈ 9.7 µg/mL) | 44.9 |  |  |  |  |  |  | 
O=C(NCCO)Nc1ccc(-c2nc(N3CCOCC3)c3ccccc3n2)cc1 | Active | Active | 185 | 200 (≈ 78.7 µg/mL) | 53.1 | 95 | 146 | 65 | 31 | 700 |  | 
N#Cc1cccc(-c2nc(N3CCOCC3)c3ccccc3n2)c1 | Active | Active |  |  |  |  |  |  |  |  |  | 
O=C(Nc1ccc(-c2nc(N3CCOCC3)c3ccccc3n2)cc1)Nc1ccc(S(=O)(=O)Nc2ccccc2)cc1 | Active | Active |  | < 2 | 23.5 |  |  |  |  |  | 63 | 75
O=C(Nc1ccc(CO)cc1)Nc1ccc(-c2nc(N3CCOCC3)c3ccccc3n2)cc1 | Active | Active | 2.4 | 14.3 (≈ 6.51 µg/mL) | > 60 | 86 | 208 | 60 | 7 | 200 |  | 
Oc1cccc(-c2nc(N3CCOCC3)c3oc4ncccc4c3n2)c1 [PI-103] |  |  |  | 3.4 (≈ 1.18 µg/mL) | 7.1 | 42 |  |  |  |  |  | 
O=C(Nc1ccc(-c2nc(N3CCOCC3)c3ccccc3n2)cc1)Nc1cccc(CO)c1 | Active | Active | 7.2 | 8.2 (≈ 3.74 µg/mL) | > 60 | 94 | 138 | 47 | 13 | 300 |  | 
O=C(Nc1ccc(CCO)cc1)Nc1ccc(-c2nc(N3CCOCC3)c3ccccc3n2)cc1 | Active | Active | 1.41 | 5.9 (≈ 2.77 µg/mL) | 38.2 | 63 | 192 | 74 | 7 | 300 |  | 
O=C(Nc1ccc(-c2nc(N3CCOCC3)c3ccccc3n2)cc1)Nc1ccc(S(=O)(=O)Nc2ccc(F)cc2)cc1 | Active | Active |  | < 2 | > 60 |  |  |  |  |  | 54 | 60
O=C(Nc1ccc(-c2nc(N3CCOCC3)c3ccccc3n2)cc1)Nc1cncnc1 |  |  | 114 | 2.7 (≈ 1.15 µg/mL) | 24.5 | 88 | 138 | 56 | 21 | 1600 |  | 
Oc1ccc(-c2nc(N3CCOCC3)c3ccccc3n2)cn1 | Active | Active |  |  |  |  |  |  |  |  |  | 
O=S(=O)(Nc1ccccn1)c1ccc(Nc2nc(N3CCOCC3)c3ccccc3n2)cc1 | Active | Active |  |  |  |  |  |  |  |  |  | 
CNC(=O)Nc1ccc(-c2nc(N3CCOCC3)c3ccccc3n2)cc1 | Active | Active | 186 | 192 (≈ 69.8 µg/mL) | 8 | 71 | 180 | 96 | 34 |  |  | 
O=C(Nc1ccc(-c2nc(N3CCOCC3)c3ccccc3n2)cc1)Nc1ccc(S(=O)(=O)Nc2ccc(F)cc2F)cc1 | Active | Active |  | 4.3 (≈ 2.65 µg/mL) | > 60 |  |  |  |  |  | 56 | 70
CNC(=O)c1ccc(NC(=O)Nc2ccc(-c3nc(N4CCOCC4)c4ccccc4n3)cc2)cc1 | Active | Active | 2.5 | < 2 | > 60 | 80 | 66 | 54 | 12 | 300 |  | 
NS(=O)(=O)c1ccc(NC(=O)Nc2ccc(-c3nc(N4CCOCC4)c4ccccc4n3)cc2)cc1 | Active | Active | 3.4 | < 2 | > 60 | 84 | 114 | 33 | 8 | 200 |  | 
